From ChEMBL document CHEMBL1155843, “Selective alkylation of beta(II)-tubulin and thioredoxin-1 by structurally related subsets of aryl chloroethylureas leading to either anti-microtubules or redox modulating agents” (2008)
Calls of active or inactive are those of the source. No cut-off for these calls is given here.

What was measured:
[1] = system: M21; test: Antiproliferative activity against human M21 cells after 48 hrs by sulforhodamine B method; type: functional; conditions: M21, 48 h
Outline: (§1)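 Seeding per well: 5 × 10³ HT-29 cells, or 3.5 × 10³ M21 or MCF-7 cells. Drugs were dissolved fresh in DMSO and serially diluted in medium (final range 100 to 0.3), with DMSO held at 0.12%. Cells were exposed for 48 h, fixed with cold TCA (10% final, 1 h, 4 °C) and stained with 0.1% SRB for 15 min. Dye was solubilized in 10 mM Tris and read at A585. Day-0 OD was subtracted, inhibition was calculated against DMSO cells, and n ≥ 3.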

[2] = system: MCF7; test: Cell cycle arrest in human MCF7 cells assessed as accumulation at S phase at 2 times GI50 after 24 hrs by flow cytometry; type: functional
Outline: (§2)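 Cells were trypsinized, PBS-washed, fixed in ice-cold ethanol, and stained with propidium iodide plus RNase for 30 min at room temperature. G0/G1, S and G2/M fractions were measured by flow cytometry.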

[3] = system: M21; test: Induction of beta2-tubulin alkylation in human M21 cells at 2 times GI50 after 24 hrs by Western blot analysis; type: cell-based
Outline: (§3)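 Floating and adherent cells were pooled and lysed in boiled Laemmli buffer; protein was measured by Lowry. 20 µg per lane ran on 10% SDS-PAGE and was blotted with anti-βII-tubulin (1:500), HRP anti-mouse (1:2500) and ECL. Alkylation was scored as a faster-migrating βII-tubulin band.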

[4] = system: MCF7; test: Antiproliferative activity against human MCF7 cells after 48 hrs by sulforhodamine B method; type: functional; conditions: MCF7, 48 h; outline: as §1
[5] = system: HT-29; test: Antiproliferative activity against human HT29 cells after 48 hrs by sulforhodamine B method; type: functional; conditions: HT-29, 48 h; outline: as §1
[6] = system: M21; test: Induction of beta2-tubulin alkylation in human M21 cells at 2 times GI50 after 48 hrs by Western blot analysis; type: cell-based; outline: as §3
[7] = system: M21; test: Inhibition of nuclear translocation of thioredoxin-1 from cytosol in human M21 cells at 2 times GI50 after 16 hrs by immunocytofluorescence; type: functional, cell-based
Outline: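 Cells were fixed in 3.7% formaldehyde (20 min), permeabilized with 0.1% saponin and blocked with 3% BSA. Staining used anti-Trx-1 monoclonal (1:200, 2 h, 37 °C) and Alexa-488 anti-mouse IgG (1:1000, 1 h). Trx-1 cytosol/nucleus localization was read by confocal immunofluorescence.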

[8] = system: MCF7; test: Cell cycle arrest in human MCF7 cells assessed as accumulation at G2/M phase at 2 times GI50 after 24 hrs by flow cytometry; type: functional; outline: as §2
[9] = system: MCF7; test: Cell cycle arrest in human MCF7 cells assessed as accumulation at G0/G1 phase at 2 times GI50 after 24 hrs by flow cytometry; type: functional; outline: as §2
[10] = system: M21; test: Induction of beta2-tubulin alkylation in human M21 cells at 2 times GI50 by Western blot analysis; type: cell-based; outline: as §3
[11] = system: M21; test: Stimulation of nuclear translocation of thioredoxin-1 from cytosol in human M21 cells at 25 µM after 16 hrs by immunocytofluorescence

Structure (SMILES)	GI50 [1]	Activity [2]	Activity [3]	GI50 [4]	GI50 [5]	Activity [6]	Activity [7]	Activity [8]	Activity [9]	Activity [10]	Activity [11]
CC1(C)CCC(C)(C)c2cc(NC(=O)NCCCl)ccc21	2600 nM	20%	Active	4200 nM	1300 nM	Active	inactive	74%	6%	–	–
CCC(C)SSc1ncc[nH]1 (centres undefined) [PX-12]	–	13%	–	–	–	–	–	58%	29%	inactive	Active
